Hits are enriched below; roughly 2.4% of the tested compounds scored in any of these assays.
NPY-Y1 PAM-ag – potentiators or agonists of human neuropeptide Y receptor Y1 | P25929 | NPY-Y1 expressing cells, potentiator/agonist activation | activation, % at 3.6 µM | hit rate 0.37% among 220,000 | AID 1304; in the data active = activation above about 33%, passing the limit was not always enough;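 also: cells stimulated with NPY at EC10 then isoproterenol at EC100; 0% = low agonist plus stimulus and 100% = saturating agonist plus stimulus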
Target sequence (P25929 whole entry, looked up): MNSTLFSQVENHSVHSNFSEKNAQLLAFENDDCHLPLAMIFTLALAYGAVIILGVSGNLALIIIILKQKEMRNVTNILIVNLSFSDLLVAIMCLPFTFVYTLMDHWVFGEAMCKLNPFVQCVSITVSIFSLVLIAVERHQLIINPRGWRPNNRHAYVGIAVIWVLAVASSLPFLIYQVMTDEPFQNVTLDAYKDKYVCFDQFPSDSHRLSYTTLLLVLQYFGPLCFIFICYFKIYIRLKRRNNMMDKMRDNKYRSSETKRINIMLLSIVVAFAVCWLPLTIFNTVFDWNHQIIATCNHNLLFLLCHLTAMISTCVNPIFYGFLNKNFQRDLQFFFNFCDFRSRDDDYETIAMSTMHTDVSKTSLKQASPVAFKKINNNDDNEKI
S1P4 ag – human S1P4 receptor agonism; activation, % at 4.98 µM; hit rate 0.35% among 220,000; O95977; S1P4-expressing cell line, agonist reporter assay; in the data active = activation above about 11%;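 also: 0% = DMSO vehicle and 100% = reference agonist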
NPY Y2 blocker – antagonists of human neuropeptide Y receptor Y2; P49146; NPY-Y2 expressing cells, antagonist mode; inhibition, % at 2.7 µM; hit rate 0.99% among 140,000; AID 793;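 also: 0% = vehicle with agonist challenge and 100% = reference antagonist with challenge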
NPY2 pot ag – human NPY-Y2 potentiation or agonism, primary screen; cells expressing NPY-Y2, potentiator/agonist read-out; activation, % at 3.6 µM; hit rate 0.45% among 220,000; AID 1359; in the data active = activation above about 27%;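 also: cells stimulated with NPY near EC25 plus isoproterenol at EC100; 0% = vehicle plus submaximal agonist and 100% = vehicle plus saturating agonist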
NPY-Y1 antag – blocks the human neuropeptide Y Y1 receptor | AID 1040 | inhibition, % at 3.6 µM | hit rate 1% among 200,000 | P25929 | HEK293-CNG Y1 cells, membrane potential fluorescence; NPY at EC95, then isoproterenol;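 active = inhibition above the campaign mean inhibition of all tested compounds plus 3 SD, cut at about 20% in these data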;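 also: 0% = DMSO wells given NPY plus isoproterenol and 100% = isoproterenol alone without NPY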
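Material: Y1- and CNG-channel-expressing HEK293 cells / Probe or stimulus: NPY 25 nM then isoproterenol 1 µM plus Ro 20-1724 25 µM / Doses: 3.6 µM single dose, DMSO 0.4% / Schedule: compound incubation 1 h at room temperature, readout 45 min post-stimulation / Signal: membrane potential fluorescence / Benchmarks: isoproterenol-only wells as full block versus NPY-plus-isoproterenol wells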
S1P4 antag – blocks the human S1P4 receptor | S1P4-expressing cells, antagonist mode, reporter read-out | inhibition, % at 4.98 µM | AID 1510 | hit rate 0.26% among 220,000; in the data active = inhibition above about 29%;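 also: 0% = wells stimulated with agonist and 100% = vehicle wells without agonist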
NPY-Y1 ant conf – human NPY-Y1 antagonism, confirmation; inhibition, % at 3.6 µM; AID 1254; hit rate 21% among 1,200; HEK293-CNG NPY-Y1, membrane potential fluorescence, cAMP; NPY challenge against isoproterenol-raised cAMP; shares compounds with NPY-Y1 antag; in the data active = inhibition above about 20%;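 also: 0% = vehicle with agonist plus stimulus and 100% = stimulus alone without agonist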
NPY2 antag ctr – counter-screen for NPY-Y1 antagonists: human NPY-Y2 antagonism; shares compounds with NPY-Y1 antag; HEK293 NPY-Y2 CNG membrane potential fluorescence; cells given NPY, then isoproterenol; inhibition, % at 3.6 µM; hit rate 28% among 1,200; AID 1255;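 also: 0% = DMSO with agonist challenge and 100% = reference antagonist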
* = called active by the depositor. Rule as the data show it, unless noted: active = inhibition above about 17%; inactive = the rest.

What do the screens show for `COc1cccc(NC(=O)COC(=O)CC(NC(N)=O)c2ccc(Cl)cc2)c1` (configuration not stated)?
NPY-Y1 PAM-ag: 9.3; S1P4 ag: 0.2; NPY2 pot ag: -1.2; S1P4 antag: -6.0

How did Cn1cc([N+](=O)[O-])c(C(=O)N/N=C\c2c[nH]c3ccccc23)n1 do in these assays?
NPY-Y1 PAM-ag: 4.5; S1P4 ag: 1.8; NPY2 pot ag: 12.5; NPY-Y1 antag: 0.6; S1P4 antag: -15.6

What do the screens show for `O=C(NC1(C(F)(F)F)N=C2SCCN2C1=O)c1ccccc1F` (configuration not stated)?
NPY-Y1 PAM-ag: 9.0; S1P4 ag: 0.8; NPY2 pot ag: -2.4; S1P4 antag: -6.8

Results for Cc1ccc(S(=O)(=O)Cn2nnnc2C(C(C)C)N2CCSCC2)cc1 (configuration not stated) ?
NPY-Y1 PAM-ag: 13.8; S1P4 ag: 0.5; NPY Y2 blocker: -0.3; NPY2 pot ag: 3.1; NPY-Y1 antag: 21.2*; S1P4 antag: 6.0; NPY-Y1 ant conf: 0.1; NPY2 antag ctr: 2.1

Results for C/C=C/c1ccccc1OCc1ccc(C(=O)O)o1 ?
NPY-Y1 PAM-ag: -24.7; S1P4 ag: 2.5; NPY Y2 blocker: 13.7; NPY2 pot ag: -23.9; NPY-Y1 antag: 22.1*; S1P4 antag: -8.2; NPY-Y1 ant conf: 16.5; NPY2 antag ctr: 12.4

How did CC(C)Nc1nc(NC(C)C)nc(SCCOC(=O)Nc2ccc(Cl)cc2Cl)n1 do in these assays?
NPY-Y1 PAM-ag: -43.6; S1P4 ag: 2.5; NPY Y2 blocker: 10.1; NPY2 pot ag: -9.7; NPY-Y1 antag: 21.4*; S1P4 antag: -9.8; NPY-Y1 ant conf: 13.1; NPY2 antag ctr: 11.5

What do the screens show for `CCOC(=O)c1sc(NC(NC(=O)c2ccco2)(C(=O)OC)C(F)(F)F)nc1C` (configuration not stated)?
NPY-Y1 PAM-ag: 2.2; S1P4 ag: 1.8; NPY Y2 blocker: 5.4; NPY2 pot ag: -12.9; NPY-Y1 antag: 31.6*; S1P4 antag: -0.3; NPY-Y1 ant conf: 7.8; NPY2 antag ctr: 12.5

Results for CN(C)S(=O)(=O)c1cc(NC(=O)CN2CCCc3ccccc32)ccc1Cl ?
NPY-Y1 PAM-ag: 18.6; S1P4 ag: 1.6; NPY2 pot ag: 7.6; NPY-Y1 antag: 71.2*; S1P4 antag: -3.9; NPY-Y1 ant conf: 0.7; NPY2 antag ctr: 2.8

What do the screens show for `CCN=c1scc(-c2cccs2)n1/N=C/c1cc(OC)ccc1O`?
NPY-Y1 PAM-ag: -13.5; S1P4 ag: 0.6; NPY Y2 blocker: 3.5; NPY2 pot ag: -0.7; NPY-Y1 antag: -1.1; S1P4 antag: -7.0

How did CCOc1ccc2nc(NC(=O)CSc3nc(-c4ccccc4)c(C#N)c(=O)[nH]3)sc2c1 do in these assays?
NPY-Y1 PAM-ag: -11.4; S1P4 ag: -0.3; NPY2 pot ag: 0.0; NPY-Y1 antag: -1.5; S1P4 antag: -4.0

How did CC(=O)Nc1ccc(S(=O)(=O)N(C)c2ccc(OCC(=O)OCC(=O)NCc3ccco3)cc2)cc1 do in these assays?
NPY-Y1 PAM-ag: 18.3; S1P4 ag: -0.9; NPY2 pot ag: -5.8; S1P4 antag: 15.4

How did NC(=O)COn1c(SCC(N)=O)nc2ccccc2c1=O do in these assays?
NPY-Y1 PAM-ag: -1.0; S1P4 ag: 0.9; NPY2 pot ag: -12.3; S1P4 antag: 17.8

How did CC1CC1C(=O)Nc1nc(-c2ccc(Cl)s2)cs1 (configuration not stated) do in these assays?
NPY-Y1 PAM-ag: 7.6; S1P4 ag: 0.5; NPY2 pot ag: -2.3; NPY-Y1 antag: 25.0*; S1P4 antag: -17.2; NPY-Y1 ant conf: 8.5; NPY2 antag ctr: 7.4

How did CC1Oc2ccccc2C=C1/C=N/Nc1ccc(C(=O)O)cc1 (configuration not stated) do in these assays?
NPY-Y1 PAM-ag: 16.7; S1P4 ag: 4.0; NPY2 pot ag: -20.2; S1P4 antag: 0.7

How did O=Cc1s/c(=N\S(=O)(=O)c2ccccc2)n(CCCCl)c1Cl do in these assays?
NPY-Y1 PAM-ag: 17.0; S1P4 ag: -0.7; NPY2 pot ag: 2.9; NPY-Y1 antag: 5.6; S1P4 antag: -2.5

How did O=C(Nc1cccc(C(F)(F)F)c1)/C(=C/c1ccco1)NC(=O)c1cccs1 do in these assays?
NPY-Y1 PAM-ag: 9.4; S1P4 ag: 2.0; NPY Y2 blocker: 1.0; NPY2 pot ag: -4.7; NPY-Y1 antag: 89.8*; S1P4 antag: -0.4; NPY-Y1 ant conf: -1.3; NPY2 antag ctr: -2.0

What do the screens show for `N=c1n(Cc2ccccc2Cl)c2ccccc2n1CC(O)c1ccco1` (configuration not stated)?
NPY-Y1 PAM-ag: 5.7; S1P4 ag: 1.6; NPY2 pot ag: -7.4; NPY-Y1 antag: 28.1*; S1P4 antag: 1.2; NPY-Y1 ant conf: 15.4; NPY2 antag ctr: 25.0*

Results for Cc1ccc(NC(=S)NNC(=S)Nc2ccc(C)cc2C)cc1 ?
NPY-Y1 PAM-ag: -3.1; S1P4 ag: -1.1; NPY2 pot ag: -40.7; NPY-Y1 antag: 22.0*; S1P4 antag: -5.6; NPY-Y1 ant conf: 10.2; NPY2 antag ctr: 17.1*

How did O=S(=O)(c1ccccc1)N1CCN(c2nc(-c3cccs3)nc3ccccc23)CC1 do in these assays?
NPY-Y1 PAM-ag: 2.6; S1P4 ag: 1.4; NPY Y2 blocker: 3.1; NPY2 pot ag: -6.4; NPY-Y1 antag: 6.4; S1P4 antag: -6.8

Results for O=C1CC(c2ccccc2)CC(O)=C1C=NCCN1CCN(Cc2ccccc2)CC1 (configuration not stated) ?
NPY-Y1 PAM-ag: -23.1; S1P4 ag: -1.1; NPY2 pot ag: -12.3; S1P4 antag: -13.1

How did COn1c(=O)c(-c2cccs2)[n+]([O-])c2ccccc21 do in these assays?
NPY-Y1 PAM-ag: -15.6; S1P4 ag: -0.4; NPY Y2 blocker: 10.1; NPY2 pot ag: -16.0; NPY-Y1 antag: 25.0*; S1P4 antag: -6.6; NPY-Y1 ant conf: 10.0; NPY2 antag ctr: 7.9

Results for O=S(=O)(N/N=C/c1ccc(N2CCOCC2)cc1)c1ccc(Br)cc1 ?
NPY-Y1 PAM-ag: -3.1; S1P4 ag: -0.2; NPY2 pot ag: -16.2; NPY-Y1 antag: 0.7; S1P4 antag: 8.4

What do the screens show for `N=c1n(Cc2ccccc2)c2ccccc2n1CC(O)c1ccccc1` (configuration not stated)?
NPY-Y1 PAM-ag: -23.7; S1P4 ag: -1.9; NPY Y2 blocker: 16.2; NPY2 pot ag: -13.6; NPY-Y1 antag: 27.5*; S1P4 antag: 3.1; NPY-Y1 ant conf: 9.3; NPY2 antag ctr: 16.4

Compound activity (PubChem BioAssay)
